This passage reports EC50, MCC and CC50 results from ChEMBL document CHEMBL4229353, “Synthesis and antiviral evaluation of cyclopentyl nucleoside phosphonates” (Eur J Med Chem, 2018).

SMILES strings stand for the structures.

For series [1], the system named is Human alphaherpesvirus 3. The series is described as follows: Antiviral activity against thymidine kinase expressing Varicella-Zoster virus Oka infected in HEL cells assessed as inhibition of plaque formation measured after 5 days post infection. The note with it: Human alphaherpesvirus 3, strain Oka vaccine, 120 h. The class given is functional, organism-based. Put shortly:
(§1)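 Confluent HEL fibroblast monolayers in 96-well plates were inoculated with 20 PFU of VZV (Oka or TK– strain 07-1). After 2 h adsorption, the inoculum was removed and cultures were incubated with varying compound concentrations. Plaque formation was recorded at 5 days post-infection.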

Series [2] deals with Human alphaherpesvirus 3. The series is described as follows: Antiviral activity against thymidine kinase deficient Varicella-Zoster virus 07-1 infected in HEL cells assessed as inhibition of plaque formation measured after 5 days post infection. The class given is functional, organism-based. The note with it: Human alphaherpesvirus 3, 07-1, HEL, 120 h. Put shortly:
as §1

Series [3] has as its system Human alphaherpesvirus 1. The series can be described thus: Antiviral activity against thymidine kinase-deficient ACV-resistant Herpes simplex virus 1 KOS infected in HEL cells assessed as […] measured after 2 to 3 days post infection. The class given is functional, organism-based. The note with it: Human alphaherpesvirus 1, KOS. Put shortly: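 Confluent HEL fibroblast monolayers in 96-well plates were inoculated with 100 CCID50 of HSV-1 (KOS or TK-deficient ACV-resistant KOS). After 2 h adsorption, the inoculum was removed and cells were incubated with varying compound concentrations. Virus-induced cytopathicity was recorded at 2-3 days post-infection.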

Series [4] is described as follows: Cytotoxicity against HEL cells assessed as alteration in cell morphology after 3 days by microscopic analysis. The class given is cell-based. The note with it: human. Put shortly:
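Uninfected HEL cell cultures were exposed to graded compound concentrations. MCC is the lowest concentration producing a microscopically detectable alteration of cell morphology.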

Series [5] concerns Human alphaherpesvirus 2. The series is described as follows: Antiviral activity against Herpes simplex virus 2 G infected in HEL cells assessed as […] measured after 2 to 3 days post infection. The class given is functional, organism-based. The note with it: Human alphaherpesvirus 2, strain G. Put shortly:
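Confluent HEL fibroblast monolayers were infected with 100 CCID50 of virus, and the inoculum was removed after 2 h adsorption. Cells were then cultured with serial compound concentrations. Virus-induced cytopathicity was scored at 2-3 days (HSV) or 6-7 days (HCMV) post-infection.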

Series [6] in a line: Cytostatic activity against HEL cells after 3 days by Coulter counting method. The note with it: human. The class given is cell-based. Put shortly:
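HEL cells were seeded at 5 x 10^3 cells/well and left to proliferate for 24 h. Medium with graded compound concentrations was then added, followed by 3 days at 37 °C. Cells were counted with a Coulter counter. CC50, the concentration halving proliferation relative to untreated controls, was read from plots of cell number (% of control) versus concentration.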

As a reminder, the EC50 is the midpoint of the concentration-response curve. Regarding `Nc1ncnc2c1ncn2[C@@H]1C[C@H](OCP(=O)(O)O)[C@@H](O)C1`, the EC50 was 258 µM in series [1], 79 µM in series [2], above 303 µM in series [3] and above 303 µM in series [5]. Further, the MCC at 72 h in series [4] is above 303 µM.

For the compound `Nc1ccn([C@@H]2C[C@H](OCP(=O)(O)O)C[C@H]2O)c(=O)n1`, the EC50 in series [1], in series [2], in series [3] and in series [5] was above 327 µM each time. Moreover, in series [4], the MCC at 72 h is above 327 µM.

For `Nc1ncnc2c1ncn2[C@@H]1C[C@H](OCP(=O)(O)O)C[C@H]1O`, the concentration for a half-maximal effect (EC50) was above 303 µM in series [1], above 303 µM in series [2], 161 µM in series [3] and 132 µM in series [5]. Further, in series [4], the MCC at 72 h is above 303 µM.

The term CC50 denotes the concentration that lowers cell viability or growth by half. A lower CC50 goes with harm at low concentration. As to `Nc1nc2c(ncn2COCCO)c(=O)[nH]1` [ACYCLOVIR], the 50% effective concentration (EC50) is 3.37 µM in series [1], 14.1 µM in series [2], above 88 µM in series [3] and 0.29 µM in series [5]. Further, the cytotoxic concentration (CC50) at 72 h in series [6] was above 444 µM. Further, the MCC at 72 h in series [4] is above 444 µM.

Turning to `Nc1nc2c(ncn2[C@@H]2C[C@H](OCP(=O)(O)O)C[C@H]2O)c(=O)[nH]1`, the EC50 stood at 5.35 µM in series [1], 8.83 µM in series [2], 99 µM in series [3] and 57.9 µM in series [5]. The compound further registered a 50% cytotoxic concentration (CC50) at 72 h in series [6] above 289 µM. Also, in series [4], the MCC at 72 h is above 289 µM.

For the compound `Cc1cn([C@@H]2C[C@H](OCP(=O)(O)O)[C@@H](O)C2)c(=O)[nH]c1=O`, the concentration for a half-maximal effect (EC50) in series [1] is 23.1 µM; in series [2], 5.73 µM; in series [3], 9.89 µM; in series [5], 92.3 µM. The compound further showed a 50% cytotoxic concentration (CC50) at 72 h in series [6] of 69.4 µM. The MCC at 72 h in series [4] was above 247 µM.

`Cc1cn([C@@H]2C[C@H](OCP(=O)(O)O)C[C@H]2O)c(=O)[nH]c1=O`: the EC50 in series [1], in series [2], in series [3] and in series [5] was above 247 µM in each case. In addition, in series [4], the MCC at 72 h was above 247 µM.

Take `CC(C)OC(=O)[C@H](C)NP(=O)(CO[C@@H]1C[C@@H](O)[C@H](n2cnc3c(=O)[nH]c(N)nc32)C1)N[C@@H](C)C(=O)OC(C)C`: the EC50 in series [1] was 66.6 µM; in series [2], above 175 µM; in series [3] it was above 175 µM; in series [5], above 175 µM. This compound registered a 50% cytotoxic concentration (CC50) at 72 h in series [6] above 175 µM. In addition, the MCC at 72 h in series [4] was above 175 µM.

As for `Nc1ccn([C@@H]2C[C@H](OCP(=O)(O)O)[C@@H](O)C2)c(=O)n1`, the EC50 in series [1], in series [2], in series [3] and in series [5] was above 327 µM each time. Besides, in series [4], the MCC at 72 h is above 327 µM.

On to `O=c1[nH]c(=O)n([C@H]2C[C@H](O)[C@@H](CO)O2)cc1/C=C/Br` [BRIVUDINE], for which the concentration giving a half-maximal response (EC50) is 0.021 µM in series [1], 3.39 µM in series [2], above 30 µM in series [3] and above 30 µM in series [5]. In series [6], this compound yielded a half-maximal cytotoxic concentration (CC50) at 72 h above 300 µM. In addition, the MCC at 72 h in series [4] is above 300 µM.

Compound `Nc1nc2c(ncn2COC(CO)CO)c(=O)[nH]1` [GANCICLOVIR] gave a cytotoxic concentration (CC50) at 72 h in series [6] above 391 µM. Further, the 50% effective concentration (EC50) in series [3] was 3.91 µM; in series [5] it was 0.019 µM. For the same compound, the MCC at 72 h in series [4] is above 391 µM.

Turning to `Nc1ccn(C[C@@H](CO)OCP(=O)(O)O)c(=O)n1` [CIDOFOVIR], the CC50 at 72 h in series [6] is above 358 µM. In series [4], the MCC at 72 h was above 358 µM. Also, in series [5], the EC50 amounted to 2.27 µM.

For `CC(C)OC(=O)[C@H](C)NP(=O)(CO[C@H]1C[C@@H](n2cnc3c(=O)[nH]c(N)nc32)C[C@@H]1O)N[C@@H](C)C(=O)OC(C)C`, the EC50 in series [1] came to 35 µM; in series [2], 29.8 µM; in series [3] it was 35 µM; in series [5] it was 85.5 µM. The CC50 at 72 h in series [6] is above 175 µM. For the same compound, the MCC at 72 h in series [4] was above 175 µM.

As for `Nc1nc2c(ncn2[C@@H]2C[C@H](OCP(=O)(O)O)[C@@H](O)C2)c(=O)[nH]1`, the concentration giving a half-maximal response (EC50) in series [1] was 17.1 µM; in series [2], 8.38 µM; in series [3] it was 14.1 µM; in series [5] it was 33.9 µM. In series [6], the 50% cytotoxic concentration (CC50) at 72 h was above 289 µM. For the same compound, the MCC at 72 h in series [4] was above 289 µM.
